The values that follow come from ChEMBL document CHEMBL1138558, “Synthesis of some new 1,2,4-triazoles, their Mannich and Schiff bases and evaluation of their antimicrobial activities” (2009).

The structures appear in SMILES notation. The source made the active and inactive calls. The calls are words filed in the database; no cut-off is given here.

What all share (type): functional
Assay [1] has as its system Bacillus cereus. In words: Antimicrobial activity against Bacillus cereus 702 Roma at 10 ug after 18 hrs by agar-well diffusion method. The settings on record: read-out: IZ. (In general: In agar diffusion tests the substance spreads into inoculated agar from a disc or well.)
The test system of assay [2] is Yersinia pseudotuberculosis. As to the kind of experiment: Antimicrobial activity against Yersinia pseudotuberculosis ATCC 911 at 10 ug after 18 hrs by agar-well diffusion method. The settings on record: ATCC 911, 18 h, read-out: IZ. In a few lines: (§1)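 Bacteria suspended in Mueller Hinton broth at about 10⁶ cfu/mL, flood-inoculated onto Mueller Hinton agar and dried. Test substance placed into 5-mm wells bored with a sterile cork-borer. Incubation 18 h at 35 °C, then the inhibition zone around each well measured.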

Assay [3] has as its system Escherichia coli. As to the kind of experiment: Antimicrobial activity against Escherichia coli ATCC 25922 at 10 ug after 18 hrs by agar-well diffusion method. The settings on record: ATCC 25922, 18 h, read-out: IZ. In a few lines: as §1
The test system of assay [4] is Enterococcus faecalis. As to the kind of experiment: Antimicrobial activity against Enterococcus faecalis ATCC 29212 at 10 ug after 18 hrs by agar-well diffusion method. The settings on record: ATCC 29212, 18 h, read-out: IZ.
Assay [5] concerns Staphylococcus aureus. As to the kind of experiment: Antimicrobial activity against Staphylococcus aureus ATCC 25923 at 10 ug after 18 hrs by agar-well diffusion method. The settings on record: ATCC 25923, 18 h, read-out: IZ.
The subject of assay [6] is Pseudomonas aeruginosa. As to the kind of experiment: Antimicrobial activity against Pseudomonas aeruginosa ATCC 27853 at 10 ug after 18 hrs by agar-well diffusion method. The conditions noted are these: ATCC 27853, 18 h, read-out: IZ.
Assay [7] deals with Candida albicans. In words: Antimicrobial activity against Candida albicans ATCC 60193 at 5 ug after 18 hrs by agar-well diffusion method. The settings on record: ATCC 60193, 18 h, read-out: IZ. In a few lines: (§2)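 Yeast suspended in Mueller Hinton broth and diluted to about 10⁶ cfu/mL, then flood-inoculated onto Sabouraud Dextrose Agar and dried. 5-mm wells cut with a sterile cork-borer and filled with test substance. Plates incubated 18 h at 35 °C. Read-out is the zone of inhibition.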

For assay [8], the system named is Candida tropicalis. In words: Antimicrobial activity against Candida tropicalis ATCC 13803 at 5 ug after 18 hrs by agar-well diffusion method. The settings on record: ATCC 13803, 18 h, read-out: IZ. The essentials:
as §2

In assay [9] the test system is Staphylococcus aureus. In words: Antimicrobial activity against Staphylococcus aureus ATCC 25923 at 10 mg/mL after 18 hrs by agar-well diffusion method. The conditions noted are these: for zone of inhibition at 10000 µg/mL: ATCC 25923, 18 h, read-out: IZ. The essentials: (§3)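 Agar-well diffusion: each bacterium suspended in Mueller Hinton broth at about 10⁶ cfu/mL, flood-inoculated onto Mueller Hinton agar and dried. 5-mm wells were cut with a sterile cork-borer and filled with the test solution. Plates were incubated 18 h at 35 °C. The read-out was the diameter of the inhibition zone.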

In assay [10] the test system is Candida albicans. In words: Antimicrobial activity against Candida albicans ATCC 60193 at 10 mg/mL after 18 hrs by agar-well diffusion method. The essentials: (§4)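 Candida cultures were suspended in Mueller Hinton broth at about 10⁶ cfu/mL, flood-inoculated onto Sabouraud dextrose agar and dried. Test solution was loaded into 5-mm wells bored in the agar. Plates were incubated 18 h at 35 °C, and activity was scored as the inhibition zone around each well.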

Assay [11] has as its system Bacillus cereus. In words: Antimicrobial activity against Bacillus cereus 702 Roma at 10 mg/mL after 18 hrs by agar-well diffusion method. The settings on record: for zone of inhibition at 10000 µg/mL: read-out: IZ. In a few lines:
as §3

In assay [12] the test system is Enterococcus faecalis. As to the kind of experiment: Antimicrobial activity against Enterococcus faecalis ATCC 29212 at 10 mg/mL after 18 hrs by agar-well diffusion method. The conditions noted are these: for zone of inhibition at 10000 µg/mL: ATCC 29212, 18 h, read-out: IZ. In a few lines: as §3
Assay [13] deals with Pseudomonas aeruginosa. As to the kind of experiment: Antimicrobial activity against Pseudomonas aeruginosa ATCC 27853 at 10 mg/mL after 18 hrs by agar-well diffusion method. The settings on record: for zone of inhibition at 10000 µg/mL: ATCC 27853, 18 h, read-out: IZ. The essentials: as §3
Assay [14] concerns Yersinia pseudotuberculosis. In words: Antimicrobial activity against Yersinia pseudotuberculosis ATCC 911 at 10 mg/mL after 18 hrs by agar-well diffusion method. The conditions noted are these: for zone of inhibition at 10000 µg/mL: ATCC 911, 18 h, read-out: IZ. In a few lines: as §1
The test system of assay [15] is Candida tropicalis. In words: Antimicrobial activity against Candida tropicalis ATCC 13803 at 10 mg/mL after 18 hrs by agar-well diffusion method. The essentials: as §4
In assay [16] the test system is Escherichia coli. As to the kind of experiment: Antimicrobial activity against Escherichia coli ATCC 25922 at 10 mg/mL after 18 hrs by agar-well diffusion method. The conditions noted are these: for zone of inhibition at 10000 µg/mL: ATCC 25922, 18 h, read-out: IZ. The essentials: as §3

For the molecule `CC1(C)S[C@@H]2[C@H](NC(=O)[C@H](N)c3ccccc3)C(=O)N2[C@H]1C(=O)O` [AMPICILLIN], the zone of inhibition at 10 µg/disc with Bacillus cereus [1] is 15 mm; in assay [2] it was 18 mm; in the assay with Escherichia coli [3] it was 10 mm; in the assay with Enterococcus faecalis [4], 10 mm; in the assay on Staphylococcus aureus [5], 35 mm; with Pseudomonas aeruginosa [6], 18 mm.
`OC(Cn1cncn1)(Cn1cncn1)c1ccc(F)cc1F` [FLUCONAZOLE]: the zone of inhibition at 5 µg/disc in the assay with Candida albicans [7] and with Candida tropicalis [8] was 25 mm in each case.
Take `CCOC(=O)CSc1nnc(-c2ccncc2)n1-c1ccccc1`: the “inhibition zone (IZ)” value (in the assay with Staphylococcus aureus [9]; with Bacillus cereus [11]; in the assay with Enterococcus faecalis [12]; in the assay with Pseudomonas aeruginosa [13]; in assay [14]; in the assay on Escherichia coli [16]) was “inactive” throughout. The zone of inhibition at 10000 µg/mL worked out at 13 mm in the assay on Candida albicans [10] (ATCC 60193, 18 h, read-out: IZ) and 13 mm in the assay on Candida tropicalis [15] (ATCC 13803, 18 h, read-out: IZ).
Consider `COc1ccc(/C=N/NC(=O)CSc2nnc(-c3ccncc3)n2-c2ccccc2)cc1`, for which the zone of inhibition at 10000 µg/mL in the assay on Staphylococcus aureus [9] was found to be 28 mm; with Bacillus cereus [11], 25 mm; in the assay with Enterococcus faecalis [12] it was 28 mm; in the assay with Pseudomonas aeruginosa [13] it was 30 mm; in [14], 30 mm; in the assay on Escherichia coli [16] it was 24 mm. Also, the “inhibition zone (IZ)” value in the assay with Candida albicans [10] and in the assay with Candida tropicalis [15] was “inactive” each time.
For the molecule `Cc1ccc(-n2c(CSc3nnc(-c4ccncc4)n3-c3ccccc3)nn(CN3CCN(C)CC3)c2=S)cc1`, the “inhibition zone (IZ)” value (in the assay on Staphylococcus aureus [9]; in the assay on Candida albicans [10]; in the assay on Bacillus cereus [11]; in the assay on Enterococcus faecalis [12]; in the assay with Pseudomonas aeruginosa [13]; in assay [14]) was “inactive” throughout. For the same molecule, the “inhibition zone (IZ)” value with Candida tropicalis [15] and in the assay with Escherichia coli [16] was “inactive” in each case.
In the case of `Cc1ccc(Nc2nnc(CSc3nnc(-c4ccncc4)n3-c3ccccc3)s2)cc1`, the zone of inhibition at 10000 µg/mL is 25 mm with Staphylococcus aureus [9]; 20 mm in the assay on Bacillus cereus [11]; 20 mm in the assay with Enterococcus faecalis [12]; 35 mm with Pseudomonas aeruginosa [13]; 22 mm in [14]; 31 mm in the assay on Escherichia coli [16]. Besides, the “inhibition zone (IZ)” value in the assay with Candida albicans [10] and in the assay with Candida tropicalis [15] was “inactive” each time.
For the molecule `O=C(CSc1nnc(-c2ccncc2)n1-c1ccccc1)N/N=C/c1ccc(O)c(O)c1`, the “inhibition zone (IZ)” value (in the assay with Staphylococcus aureus [9]; in the assay with Candida albicans [10]; with Bacillus cereus [11]; in the assay on Enterococcus faecalis [12]; in the assay with Pseudomonas aeruginosa [13]; in assay [14]) was “inactive” in each case. The “inhibition zone (IZ)” value with Candida tropicalis [15] and in the assay with Escherichia coli [16] was “inactive” throughout.
